23 compounds from ChEMBL document CHEMBL1177660, “Discovery of novel purine derivatives with potent and selective inhibitory activity against c-Src tyrosine kinase” (Bioorg Med Chem, 2010) can be followed below.

Some results are limits rather than exact numbers.

One assay deals with T1, Proto-oncogene tyrosine-protein kinase Src (Homo sapiens, UniProt P12931). The experiment in a line: Inhibition cSRC.
T1 sequence (P12931 2-536 limits assumed): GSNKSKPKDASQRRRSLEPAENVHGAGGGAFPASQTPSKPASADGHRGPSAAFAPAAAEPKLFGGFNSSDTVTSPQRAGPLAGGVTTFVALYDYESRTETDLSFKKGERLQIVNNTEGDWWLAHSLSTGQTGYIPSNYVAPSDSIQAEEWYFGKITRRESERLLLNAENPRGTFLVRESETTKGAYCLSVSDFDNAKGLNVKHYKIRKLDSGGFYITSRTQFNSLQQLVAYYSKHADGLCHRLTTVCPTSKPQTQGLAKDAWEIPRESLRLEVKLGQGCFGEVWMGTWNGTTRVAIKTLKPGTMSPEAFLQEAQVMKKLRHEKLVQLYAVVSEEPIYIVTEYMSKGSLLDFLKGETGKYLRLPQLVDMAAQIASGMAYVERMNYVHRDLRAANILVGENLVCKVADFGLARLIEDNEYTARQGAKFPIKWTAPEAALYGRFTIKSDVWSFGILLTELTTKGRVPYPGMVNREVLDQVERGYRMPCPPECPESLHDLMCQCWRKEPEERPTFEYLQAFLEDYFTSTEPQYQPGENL
In the case of `c1ccc(Cn2cnc3c(Nc4ccccc4)nc(N4CCNCC4)nc32)cc1`, the IC50 (in general, the midpoint of a concentration-inhibition curve) is > 10000 nM. `Brc1ccc(Nc2nc(N3CCNCC3)nc3[nH]cnc23)cc1` had an IC50 of 1760 nM. On the same count and under the same terms, the same measure for `COc1ccc(Nc2nc(N3CCN(CCO)CC3)nc3nc[nH]c23)cc1`: 1330 nM.

Take `COc1ccc(Nc2nc(N3CCOCC3)nc3[nH]cnc23)cc1`: half-maximal inhibition (IC50) required 130 nM. Same read-out and setting: in the case of `COc1cccc(Nc2nc(N3CCOCC3)nc3[nH]cnc23)c1` it was 930 nM; in that of `COc1ccc(Nc2nc(N3CCOCC3)nc3c2ncn3Cc2ccccc2)cc1`, > 10000 nM; in that of `OCCN1CCN(c2nc(Nc3ccc(Cl)cc3)c3[nH]cnc3n2)CC1`, 690 nM. Same read-out and setting: in the case of `Cc1cccc(Nc2nc(N3CCNCC3)nc3nc[nH]c23)c1` it was 2420 nM; in that of `Cc1cccc(Nc2nc(N3CCN(CCO)CC3)nc3nc[nH]c23)c1`, 2550 nM. Still for that read-out and setting: in the case of `Cc1cccc(Nc2nc(N3CCOCC3)nc3nc[nH]c23)c1` it was 830 nM. Turning to `COc1ccc(Nc2nc(N3CCNCC3)nc3c2ncn3Cc2ccccc2)cc1`, the IC50 was > 10000 nM.

Regarding `O=[N+]([O-])c1ccc(Nc2nc(N3CCOCC3)nc3nc[nH]c23)cc1`, the midpoint of inhibition, the IC50, lay at 390 nM. `NS(=O)(=O)c1cccc(Nc2nc(N3CCNCC3)nc3[nH]cnc23)c1` came in with an IC50 of 100 nM. On the same count and under the same terms, the same measure for `c1ccc(Nc2nc(N3CCOCC3)nc3[nH]cnc23)cc1`: 750 nM; for `NS(=O)(=O)c1ccc(Nc2nc(N3CCNCC3)nc3[nH]cnc23)cc1`: 1820 nM. Same read-out and setting: the same measure for `NC(=O)c1ccc(Nc2nc(N3CCN(CCO)CC3)nc3[nH]cnc23)cc1`: 1220 nM; for `Clc1ccc(Nc2nc(N3CCOCC3)nc3nc[nH]c23)cc1`: 340 nM; for `Brc1ccc(Nc2ncnc3c2ncn3Cc2ccccc2)cc1`: > 10000 nM.

`O=[N+]([O-])c1ccc(Nc2nc(N3CCNCC3)nc3[nH]cnc23)cc1` had an IC50 of 1400 nM. The compound `NS(=O)(=O)c1cccc(Nc2nc(N3CCN(CCO)CC3)nc3nc[nH]c23)c1` showed an IC50 of 340 nM. For `O=[N+]([O-])c1cccc(Nc2nc(N3CCN(CCO)CC3)nc3[nH]cnc23)c1`, the IC50 stood at 340 nM.

The next assay deals with T1, Proto-oncogene tyrosine-protein kinase Src. The experiment in a line: Inhibition cSRC at 10 uM. The procedure, abridged: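 Purified kinases assayed by ELISA on wells coated with 20 µg/mL poly(Glu,Tyr)4:1. Detected with PY99 anti-phosphotyrosine, HRP anti-mouse IgG and o-phenylenediamine; A492.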
As for `c1ccc(Cn2cnc3c(Nc4ccccc4)nc(N4CCNCC4)nc32)cc1`, the inhibition (in general, the share of the control response that was lost under treatment) was found to be 35.8%.

The compound `COc1ccc(Nc2nc(N3CCOCC3)nc3c2ncn3Cc2ccccc2)cc1` showed an inhibition of 16%. Consider `COc1ccc(Nc2nc(N3CCNCC3)nc3c2ncn3Cc2ccccc2)cc1`, for which the inhibition stood at 22.5%. `Brc1ccc(Nc2ncnc3c2ncn3Cc2ccccc2)cc1` had an inhibition of 6.9%. As for `Cc1cccc(Nc2nc(N3CCNCC3)nc3[nH]cnc23)c1`, the inhibition amounted to 86.6%.

Compound `COc1ccc(Nc2nc(N3CCNCC3)nc3[nH]cnc23)cc1` yielded an inhibition of 90.5%.
